High-throughput results from PubChem.
In the library only some 1.8% were active in any assay of this set; here they are far more common.
procasp3 activ – procaspase-3 (human) activation | activation, % at 8.5 µM | AID 463141 | recombinant procaspase-3 D3A, Ac-DEVD-pNA absorbance 405 nm | P42574 | 0.11% of 330,000 active;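 active = activation above the mean of all tested compounds plus 3 SD, cut at about 21% in these data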;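 also: 0% = DMSO alone and 100% = DMSO wells spiked with extra 5 µM PC-3 D3A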
Target sequence (P42574 whole entry D9A/D28A/D175A): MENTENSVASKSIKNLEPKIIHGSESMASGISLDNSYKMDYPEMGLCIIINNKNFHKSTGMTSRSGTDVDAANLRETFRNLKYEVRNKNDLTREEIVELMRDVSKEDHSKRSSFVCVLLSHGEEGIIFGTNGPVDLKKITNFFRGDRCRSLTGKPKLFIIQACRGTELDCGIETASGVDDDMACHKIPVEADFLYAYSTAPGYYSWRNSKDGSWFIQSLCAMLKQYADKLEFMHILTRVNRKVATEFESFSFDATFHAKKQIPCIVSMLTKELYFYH
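Compound: 8.5 µM single point, 0.8% DMSO / Material: Autoprocessing-dead procaspase-3 D3A mutant enzyme / Timing: 1 h preincubation plus 2 h reaction at 25 °C / Medium: Zinc-free HEPES/NaCl buffer with 0.01% Triton X-100 at pH 7.4 / Technique: 405 nm absorbance of p-nitroaniline, reads at 0 and 120 min / Repeats: one well per compound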
EBNA-1 inhibitor – blocks EBNA-1 binding to DNA; 0.34% of 300,000 active; EBNA-1 DNA binding, fluorescence polarization; inhibition, % at 14.8 µM; in the data active = inhibition above about 28%
ZTA counter – ZTA (EBV) inhibition in EBNA-1 counter-screen | ZTA-DNA binding, fluorescence polarization | P03206 | AID 2234 | inhibition, % at 11 µM | 0.15% of 320,000 active; in the data active = inhibition above about 33%
procasp7 counter – activates human procaspase-7, counter-screen for procaspase-3 activators. recombinant procaspase-7, Ac-DEVD-pNA absorbance 405 nm; D23A/D198A/D206A triple mutant, cannot self-cleave; scale: DMSO 0, 5 µM enzyme 100. AID 463210. 0.093% of 330,000 active. activation, % at 8.5 µM;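 active = percent activation above the screen-wide mean plus 3 SD, cut at about 25% in these data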
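System: Procaspase-7 triple mutant (PC-7 D3A); measure: % activation from two-timepoint absorbance difference, scaled to controls; times: 1 h compound preincubation, 2 h substrate cleavage, 25 °C; also added: Ac-DEVD-pNA substrate, 400 µM as added; measured by: Epi-absorbance of released pNA at 405 nm, two timepoints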
GSTO1 inh – GSTO1 inhibition, counter-screen for RBBP9 inhibitors; P78417; recombinant GSTO1, activity-based probe fluorescence polarization; inhibition, % at 5.96 µM; 1.1% of 300,000 active; AID 1974;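 active = inhibition above the campaign mean inhibition plus 3 SD, cut at about 35% in these data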;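 also: 0% = GSTO1-1 with DMSO and 100% = wells lacking GSTO1-1 enzyme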
Apaf1 inhib – blocks human Apaf-1 apoptosome activity | O14727 | inhibition, % at 20 µM | reconstituted apoptosome caspase-3 activity, DEVD-Rh110 fluorescence | 0.71% of 330,000 active; active = inhibition of at least 40% at 20 µM;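 also: plate controls were DMSO wells for no effect and DEVD-CHO caspase inhibitor wells for full effect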
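detection = Rh110 fluorescence intensity | test system = biochemical Apaf-1 apoptosome reconstitution | also added = cytochrome c and DEVD-Rh110 substrate | schedule = 30 min plus 50 min, RT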
GSTO1 confirm – GSTO1 (human) inhibition, confirmation | shares compounds with GSTO1 inh | recombinant GSTO1, probe fluorescence polarization | inhibition, % at 5.96 µM | 54% of 2,400 active | AID 2176;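 active = inhibition above the primary screen's cutoff, its mean inhibition plus 3 SD, cut at about 35% in these data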;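 also: loss of polarization as inhibitors block binding of rhodamine sulfonate ester activity probe; 0% = GSTO1 with DMSO and 100% = wells lacking GSTO1 enzyme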
Apaf-1 inh conf2 – Apaf-1 inhibition, single-dose confirmed | inhibition, % at 20 µM | shares compounds with Apaf1 inhib | AID 504614 | 25% of 1,800 active | reconstituted apoptosome, caspase-3 DEVD-Rh110 fluorescence;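 active = mean inhibition of at least 40% at 20 µM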;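 also: plate controls were DMSO wells for no effect and DEVD-CHO caspase inhibitor control wells for full effect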
Rh110 interf inh – counter-screen for Apaf-1 inhibitors: fluorescence interference; shares compounds with Apaf1 inhib; Rh110 fluorescence interference, quenched caspase reaction; activation (fluorescence interference), % at 20 µM; 1,800 tested, under 10 active; AID 504615;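 active = signal rise of 40% or more at 20 µM, treated as a fluorescence artifact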
Fluor interf inh – counter-screen for Apaf-1 inhibitors: fluorescence interference, dose response. IC50, µM. shares compounds with Apaf1 inhib. 460 tested, under 10 active. fluorescence interference counterscreen, Apaf-1 assay format; call rule not given here
* hit, by the source's call; / = not tested or not shown.

SMILES	procasp3 activ	EBNA-1 inhibitor	ZTA counter	procasp7 counter	GSTO1 inh	Apaf1 inhib	GSTO1 confirm	Apaf-1 inh conf2	Rh110 interf inh	others
S=C(Nc1ccc2nsnc2c1)N1CCCCCC1	-9	-7	-1	-23	77*	93*	79*	12	5
COc1ccc(CCn2c(N)c(C#N)c3nc4ccccc4nc32)cc1OC	-13	-1	-16	-30	57*	60*	-5	-2	1
O=C(COC(=O)Cc1c(Cl)cccc1Cl)Nc1ccccc1-c1ccccc1	1	10	-6	14	0	18	/	/	/
COc1ccc(CN(CC(O)COCc2ccccc2)S(=O)(=O)c2ccccc2Br)cc1OC (configuration not stated)	7	/	/	1	/	28	/	/	/
O=c1[nH][nH]c(-c2ccccc2O)c1C(C[N+](=O)[O-])c1ccccc1 (configuration not stated)	8	7	3	-16	29	7	/	/	/
O=C(O)c1cccc(NC2=C(n3nnc4ccccc43)C(=O)c3ccccc3C2=O)c1	-5	4	0	0	62*	58*	45*	64*	7	Fluor interf inh=>100
COc1ccc(S(=O)(=O)Nc2cc(SCC(=O)O)c(O)c3ccccc23)cc1	-18	-15	13	-41	81*	85*	54*	41*	5	Fluor interf inh=>100
Cc1ccc(NC(=O)COC(=O)C2CCC2)cc1S(=O)(=O)N1CCOCC1	-3	/	/	1	/	10	/	/	/
CCCCCc1cc(=O)oc2c(C(CCN3CCCCC3)c3ccc(OC)cc3)c(OC)cc(OC)c12 (configuration not stated)	5	-10	-3	1	-3	38	/	/	/
COc1ccc(CNS(=O)(=O)c2ccc(F)c(C(=O)Nc3ccccc3OC)c2)cc1	10	-8	-8	0	2	8	/	/	/
CCCCn1c(N)c(N(CCC(C)C)C(=O)C2CCCC2)c(=O)[nH]c1=O	7	/	-6	8	/	5	/	/	/
COc1cccc(/C=C/C(=O)NNC(=O)c2ccco2)c1OC	-4	/	-24	-4	/	-2	/	/	/
COc1ccc(NC(=O)C2CCCN(S(=O)(=O)c3ccccc3)C2)c(OC)c1 (configuration not stated)	8	7	6	4	5	4	/	/	/
Cc1ccc(-c2ccc(/C=N/N=C3/NC(=O)C(CC(=O)O)S3)o2)c([N+](=O)[O-])c1 (configuration not stated)	-10	1	2	-19	67*	74*	12	28	9
O=c1[nH]c(Nc2ccccc2)cc2ccccc12	0	-13	32	0	80*	96*	47*	94*	-1	Fluor interf inh=>100
O=C(O)CCCNc1cc(N2CCN(C(=O)c3ccco3)CC2)c2noc3c2c1C(=O)c1ccccc1-3	-1	81*	149*	-15	53*	60*	30	28	1
CCNc1ccccc1CP(=O)(c1ccccc1)c1ccccc1O (configuration not stated)	-11	10	0	-23	87*	87*	4	12	-1
